Test results published in publication PMC5025877 (Circulation research, 2014).
Entries after “also recorded” stand apart in the source; their conditions may differ. One block for each molecule: values may come before it.

Assays:
[1] = tested on: NADPH oxidase; type: cell-based, rat; conditions: VSMC membrane fractions, lucigenin, RLU, n=5–15; for TNF-α-primed NADPH oxidase activity, effect of inhibitor: TNF-α pre-treatment
In short: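 Cultured rat (A7r5) aortic VSMCs were pretreated with the test compound (a PKC inhibitor) or with the flavoenzyme inhibitor DPI, then stimulated with TNF-α. NADPH oxidase activity was measured by lucigenin-enhanced chemiluminescence and reported as relative light units. n=5–15.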

[2] = tested on: VSMCs; test: VSMC migration to TNF-α; type: cell-based, murine
In short: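 Aortic VSMCs from WT C57Bl6/J and Nox1-/y mice were pretreated with the test compound (a PKC inhibitor), and their migration to TNF-α was counted. n=5–15.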

[3] = tested on: Nox1; test: Nox1 phosphorylation in VSMCs, IP anti-p22phox / Western blot anti-STY; type: cell-based, rat; conditions: for Nox1 phosphorylation on agonist treatment (other agonists): VSMC, Online Figure III, timing may be agonist dependent
In short: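 A7r5 rat aortic VSMCs in culture were stimulated with TNF-α, with or without PKC inhibitor pretreatment. Nox1 phosphorylation was detected by Western blotting with an anti-phospho-Ser/Thr/Tyr (anti-STY) antibody. n=3.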

[4] = tested on: Nox1; test: ROS production by CM-H2DCF fluorescence in VSMCs; type: cell-based, murine
In short: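 Cultured aortic VSMCs from C57Bl6/J (WT) and Nox1-/y mice were pretreated with the test compound (a PKC inhibitor), then stimulated with TNF-α. ROS were imaged by CM-H2DCF fluorescence, with nuclei counterstained with ToPro3.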

[5] = tested on: Nox1; test: superoxide in intact CosPhox cells with p47phox and NoxA1; type: cell-based; conditions: TNF-α (10 ng/ml), PDGF-BB (10 ng/ml), AngII (10^-7 M), PMA (10^-6 M), RLU/sec, n=4
In short: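 Cos7 cells stably expressing p22phox (CosPhox) were transfected with p47phox, NoxA1, and either wild-type or T429A Nox1. Superoxide was read as luminescence (RLU/sec) in intact cells immediately after agonist addition. The unstimulated signal was subtracted from the agonist signal, and values were normalized to cell number.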

[6] = biological target: NoxA1 activation domain (AD); test: ITC binding of NoxA1 AD peptide with Nox1 peptides; conditions: for Kd: read-out: Kd (affinity) for NoxA1 AD, n=3 independent experiments
[7] = circular dichroism of peptides; type: physicochemical; conditions: negative dip below 200 nm, near-zero shoulders at longer wavelengths
[8] = tested on: human recombinant PKC-βI; test: dot blot; type: biochemical; conditions: anti-p-STY; total peptide by Ponceau staining
In short: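 Input and product of the in vitro PKC-βI kinase reaction on the Nox1 T429 peptide were dot-blotted and probed with anti-p-STY. Total peptide was measured by Ponceau staining. Signal was quantified as the ratio of p-STY to total peptide. A phosphorylated T429 peptide was included.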

[9] = tested on: human recombinant PKC-βI; test: ITC in vitro kinase reaction of recombinant PKC-βI with Nox1 peptide; type: biochemical; conditions: slow return to baseline after heat of dilution
[10] = tested on: p47^phox; test: p47phox membrane recruitment; type: cell-based; conditions: WT versus T429A Nox1; Online Figure VIII
[11] = tested on: NoxA1; test: NoxA1 membrane recruitment in CosPhox cells; type: cell-based; conditions: n=4
In short: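 CosPhox cells (Cos7 stably expressing p22phox, p47phox and p67phox) expressed p22phox, NoxA1, and either WT or T429A Nox1. After TNF-α treatment, membrane fractions were isolated and immunoblotted for NoxA1. Whole-cell lysates taken before membrane isolation were probed for GAPDH. n=4 independent experiments.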

[12] = biological target: T1, phosphorylated Nox1 peptide (peptide containing phosphorylated Nox1 at T429); test: ITC
T1 chain: KLKTQKIYF

Molecule: COc1c(C[C@@H](C)OC(=O)Oc2ccc(O)cc2)c2c3c(C[C@@H](C)OC(=O)c4ccccc4)c(OC)c(=O)c4c(O)cc(OC)c(c5c(OC)cc(O)c(c1=O)c52)c43 [CalC, Calphostin C, reference compound]
TNF-α-primed NADPH oxidase activity, effect of inhibitor [1]: completely abolished
TNF-α-mediated migration, effect of pretreatment ([2]; WT murine VSMCs, n=5–15): blocked
TNF-α-stimulated Nox1 phosphorylation, effect of pretreatment ([3]; cultured A7r5 rat aortic VSMCs, TNF-α, n=3): inhibited
Nox1-dependent ROS production, effect of pretreatment ([4]; WT murine VSMCs, TNF-α): abrogated

Molecule: c1ccc2c(c1)[I+]c1ccccc1-2 [DPI]
TNF-α-primed NADPH oxidase activity, effect of inhibitor [1]: completely abolished

Molecule: CCCCCCCCCCCCCC(=O)O[C@@H]1[C@@H](C)[C@@]2(O)[C@@H](C=C(CO)C[C@]3(O)C(=O)C(C)=C[C@@H]23)[C@@H]2C(C)(C)[C@]12OC(C)=O [PMA, phorbol myristate acetate, reference compound]
Nox1 phosphorylation on agonist treatment (other agonists) [3]: phosphorylation of VSMC Nox1 occurs
agonist-stimulated cellular superoxide, T429A Nox1 [5]: does not require phosphorylation of T429
agonist-stimulated cellular superoxide, WT Nox1 [5]: increased

Kd [6]: 1500 ± 300 nM
Molecule: KLKT*QKIYF [pNox1 peptide]
secondary structure by circular dichroism [7]: unstructured; also recorded: characteristic random coil signals

interaction with NoxA1 (in words) [6]: no measurable interaction
Kd [6]: > 100000 nM
phosphorylation by PKC-βI, dot blot [8]: confirms phosphorylation
phosphorylation by PKC-βI (heat of reaction) [9]: substrate for PKC-βI
Molecule: KLKTQKIYF [Nox1 peptide]

Molecule: TNF-α
NADPH oxidase activity on TNF-α pre-treatment [1]: primes NADPH oxidase activity
p47phox membrane recruitment on TNF-α [10]: WT but not T429A Nox1 caused a recruitment of p47^phox to the membrane
VSMC migration to TNF-α ([2]; Nox1^-/y VSMCs compared): requires Nox1
Nox1 phosphorylation on agonist treatment ([3]; cultured A7r5 rat aortic VSMCs, n=3): increased Nox1 phosphorylation
NoxA1 membrane translocation following TNF-α, T429A Nox1 ([11]; CosPhox cells with T429A Nox1): prevented
TNF-α-induced NoxA1 membrane recruitment, WT Nox1 ([11]; CosPhox cells with p22phox, p47phox, NoxA1, WT Nox1): recruitment of NoxA1 to the membrane
ROS production on TNF-α ([4]; WT versus Nox1^-/y VSMCs): robust ROS production in WT but not Nox1^-/y VSMCs
agonist-stimulated cellular superoxide, T429A Nox1 [5]: markedly attenuated
agonist-stimulated cellular superoxide, WT Nox1 [5]: increased

Molecule: angiotensin II (DRVYIHPF; Angiotensin-2; UniProt P01019 25-32, looked up) [AngII, reference compound]
agonist-stimulated cellular superoxide, T429A Nox1 [5]: markedly attenuated
agonist-stimulated cellular superoxide, WT Nox1 [5]: increased

Kd [12]: 1500 nM
stoichiometry N [12]: 0.86
B1: NoxA1 activation domain peptide (peptide)
chain: EPVDFLGKAKVVASAIP
modifications: not checked

B2: PDGF-BB: platelet-derived growth factor-BB (protein, UniProt P01127 82-190, looked up)
Platelet-derived growth …: SLGSLTIAEPAMIAECKTRTEVFEISRRLIDRTNANFLVWPPCVEVQRCSGCCNNRNVQCRPTQVQLRPVQVRKIEIVRKKPIFKKATVTLEDHLACKCETVAAARPVT
modifications: homodimer BB
Nox1 phosphorylation on agonist treatment (other agonists) [3]: phosphorylation of VSMC Nox1 occurs
agonist-stimulated cellular superoxide, T429A Nox1 [5]: markedly attenuated
agonist-stimulated cellular superoxide, WT Nox1 [5]: increased
